Compound activity from PubChem.
PP5 primary – PP5 (human) phosphatase inhibition; P53041; purified PP5c, OMFP substrate fluorescence; inhibition, % at 6.7 µM; 0.18% of 320,000 active; AID 1987;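 active = inhibition above the campaign's mean inhibition across all tested compounds plus 3 SD, cut at about 9.5% in these data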
Target sequence (P53041 whole entry, looked up): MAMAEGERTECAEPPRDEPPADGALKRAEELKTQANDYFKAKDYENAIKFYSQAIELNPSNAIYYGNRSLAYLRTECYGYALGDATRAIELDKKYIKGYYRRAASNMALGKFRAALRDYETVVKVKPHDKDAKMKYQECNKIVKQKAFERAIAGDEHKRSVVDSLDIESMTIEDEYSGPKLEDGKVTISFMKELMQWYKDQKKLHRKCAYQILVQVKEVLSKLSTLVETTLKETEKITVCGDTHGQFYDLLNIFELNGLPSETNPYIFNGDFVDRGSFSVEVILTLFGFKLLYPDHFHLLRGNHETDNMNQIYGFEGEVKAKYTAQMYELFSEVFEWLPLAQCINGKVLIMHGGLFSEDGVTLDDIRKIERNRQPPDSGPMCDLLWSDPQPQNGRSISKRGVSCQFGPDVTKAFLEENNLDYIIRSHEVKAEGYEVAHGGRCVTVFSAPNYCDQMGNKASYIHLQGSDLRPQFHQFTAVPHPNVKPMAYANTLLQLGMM
PP1 inh – blocks human PP1-alpha phosphatase, a PP5 counter-screen. P62136. purified PP1alpha, OMFP fluorescence. inhibition, % at 6.7 µM. 0.9% of 320,000 active. AID 2235;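 active = inhibition above the mean inhibition of all tested compounds plus 3 SD, computed separately for each screening campaign, cut at about 15% in these data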
NadD block – NadD (S. aureus) enzyme inhibition; purified NadD enzyme, colorimetric absorbance read-out; inhibition, % at 20 µM; 0.78% of 360,000 active; AID 602399; in the data active = inhibition above about 26%
Myeloid diff MLP – compounds promoting myeloid differentiation; ER-HoxA9 myeloid progenitors, lysozyme-GFP differentiation, flow cytometry; calls only at 10 µM; 1% of 360,000 active; AID 624256;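 active = normalized GFP-positive differentiation at or above the plate's own cutoff, the solvent-only control mean plus 3 SD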;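 note: cells exposed to compound for four days before flow analysis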
HCV core dimer – HCV core protein dimerization inhibition. TR-FRET GST/Flag-core106 dimerization, 1536-well. inhibition, % at 5 µM. 0.33% of 300,000 active. AID 1899;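 active = inhibition above the mean of all tested compounds plus 3 SD, set per screening campaign, cut at about 45% in these data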
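Assay system: Tagged HCV core106 pair (GST and Flag) | Buffer or medium: KF-containing HEPES buffer, pH 7.45, DTT, CHAPS, BSA | Also added: Eu donor and XL665 acceptor anti-tag antibodies | Dosing: One concentration, 5 µM, in 0.5% DMSO | Timing: 4 h at 22.5 °C | Technique: TR-FRET 671 and 617 nm emission | Repeats: Singlicate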
CTSL1 counter – cathepsin L1 inhibition, PFM18AAP counter-screen. recombinant F. hepatica cathepsin L1, Z-Leu-Arg-MCA fluorescence. inhibition, % at 5.96 µM. 0.49% of 300,000 active;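 active = inhibition above the mean of all tested compounds plus 3 SD, set per screening campaign, cut at about 17% in these data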
PP1 inh confirm – confirmation of human PP1 phosphatase inhibitors; 52% of 1,900 active; purified PP1alpha, OMFP substrate fluorescence; shares compounds with PP1 inh; AID 2358; inhibition, % at 6.7 µM;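 active = mean PP1 inhibition above a set limit taken from the earlier primary screen, cut at about 15% in these data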
PP5 counter – counter-screen for PP1 inhibitors: human PP5 phosphatase inhibition; shares compounds with PP1 inh; purified PP5c, OMFP fluorescence; inhibition, % at 6.7 µM; 4% of 1,900 active; AID 2360;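 active = mean PP5 inhibition over triplicate wells above about 9.5% taken from the earlier PP1 screen, limit read from the data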
Large screens that a line does not name were inactive (follow-up assays come after a bar, where shown). In the library only some 3.1% were active in any assay of this set; here they are far more common.

COc1cnc(-c2ccccn2)nc1Sc1ccc(F)cc1	PP1 inh 43.0 | PP1 inh confirm 51.0 | PP5 counter inactive
Cc1cc(C(F)(F)F)nn1CC(=O)NCc1ccco1	PP1 inh 18 | PP1 inh confirm inactive | PP5 counter inactive
NC(=O)c1oc2ccccc2c1NC(=O)c1nc2ccccc2s1	PP1 inh 25 | PP1 inh confirm 16 | PP5 counter inactive
CCN(c1ccc(OC)cc1)S(=O)(=O)c1nnc(NC(=O)COc2ccc(F)cc2)s1	none
OCC[C@H]1C[C@H](O)[C@@H](O)[C@]2(CCCc3ccccc3O2)O1	none
COc1ccc(C)cc1N=Nc1ccc(O)c2ncccc12	Myeloid diff MLP inconclusive (no result: PP5 primary, PP1 inh, HCV core dimer, CTSL1 counter)
CCn1c(=O)cc(SCC(=O)N2CCN(C3CCCCC3)CC2)c2ccccc21	PP1 inh 30 | PP1 inh confirm inactive | PP5 counter inactive
Cn1c(-c2cccc([N+](=O)[O-])c2)cnc1NCc1cccc([N+](=O)[O-])c1	none
COc1cc(/C=C2/SC(=S)N(Cc3ccccc3)C2=O)ccc1OCC(=O)O	PP1 inh 20 | PP1 inh confirm inactive | PP5 counter inactive
O=C(CC1C(=O)NCCN1Cc1ccccc1C(F)(F)F)NC1CCCCCC1 (stereo not given)	none
CCOc1cccc(C2C(C(=O)c3ccc(C)o3)=C(O)C(=O)N2c2nccs2)c1 (stereo not given)	PP1 inh 22 | PP1 inh confirm inactive | PP5 counter inactive
Cc1ccccc1NC(=O)Cn1c(O)c(N=NC(=O)c2ccccc2O)c2ccccc21	PP1 inh 20 | PP1 inh confirm 24 | PP5 counter inactive
O=c1[nH]c(NCCO)nc2c1C1(CCCCC1)Cc1ccccc1-2	PP1 inh 19 | PP1 inh confirm inactive | PP5 counter inactive
CCc1ccc2nc(NC(=O)Cn3cnc4ccccc4c3=O)sc2c1	PP1 inh 26.2 | PP1 inh confirm 29.0 | PP5 counter inactive
CCOC(=O)c1sc(NC(=O)C2CC(=O)N(c3ccc(OC)cc3)C2)nc1C (stereo not given)	none
COc1ccc(NC(=O)C2CCCN(S(C)(=O)=O)C2)cc1OC (stereo not given)	none
Cc1c(C(=O)NNC(=O)c2csc(N3CCOCC3)n2)oc2ccccc12	none (no result: HCV core dimer, CTSL1 counter)
CCOC(=O)c1ccc(NC(=O)CSc2nnc(CCc3ccc(C)o3)n2-c2ccccc2)cc1	PP1 inh 19.3 | PP1 inh confirm inactive | PP5 counter inactive
CCOC(=O)Cn1cc(/C=N/NC(=O)c2cc3ccccc3o2)c2ccccc21	none
CCn1nc([N+](=O)[O-])c(C(C#N)c2nc3cc(C(F)(F)F)ccc3s2)c(Cl)c1=O (stereo not given)	PP1 inh 22.3, Myeloid diff MLP active | PP1 inh confirm 22.1 | PP5 counter inactive
COc1ccc(OC)c(CC(=O)Nc2ccc3c(c2)CCC3)c1	none
CSc1nc(N(C)CCO)c2sc3nc(-c4ccco4)c4c(c3c2n1)CCC4	PP1 inh 30, HCV core dimer 80, CTSL1 counter 22 | PP1 inh confirm 31 | PP5 counter inactive
CN1CCc2nc3sc(C(=O)C45CC6CC(CC(C6)C4)C5)c(N)c3cc2C1	PP1 inh 29.4 | PP1 inh confirm inactive | PP5 counter inactive
Cc1noc(C)c1COC(=O)COc1ccc2c(C)cc(=O)oc2c1	PP1 inh 19 | PP1 inh confirm 17 | PP5 counter inactive
COc1cccc(N=Nc2ccc3cccnc3c2O)c1	PP1 inh 30.8, Myeloid diff MLP inconclusive | PP1 inh confirm 24.9 | PP5 counter inactive
CC(C)NC1(C(N)=O)CCN(Cc2ccccc2)CC1	none (no result: PP5 primary, PP1 inh, HCV core dimer, CTSL1 counter)
CCCCCCN(C(=O)CCCCCN1C(=O)NC(c2ccc(-c3ccccc3)cc2)C(C(=O)OCc2ccccc2)=C1C)C(C(=O)NCCCC)c1ccc(OCC(=O)OC)cc1 (stereo not given)	PP1 inh 30 (no result: NadD block, Myeloid diff MLP) | PP1 inh confirm 20 | PP5 counter inactive
O=C(c1cc2ccccc2cc1O)N1CCN(c2ccc([N+](=O)[O-])cc2)CC1	none
CN(C)C(=O)CSc1nc2ccc(C(=O)c3ccccc3)cc2[nH]1	none
COC(=O)[C@@H](Cc1ccccc1)NC(=O)NCCc1ccc(OC)c(OC)c1	none
CCCCN(C)C(=O)c1nc2ccccn2c1CN1CCN(c2cnccn2)CC1	PP1 inh 19.2 | PP1 inh confirm inactive | PP5 counter inactive
CCOc1ccc(NC(=O)CSc2nnc(Cc3csc(C)n3)o2)cc1	none
C=CCN1C(=O)c2ccc(C(=O)N3CCN(S(=O)(=O)c4cc(C)ccc4C)CC3)cc2C1=O	none
Cc1cc(C(C)(C)CC(C)(C)C)ccc1OCCOCC[N+](C)(C)Cc1ccccc1	PP1 inh 29.9 | PP1 inh confirm inactive | PP5 counter inactive
Cc1cccc(-c2cc3nc(-c4ccccc4)cc(=O)n3[nH]2)c1	PP1 inh 23 | PP1 inh confirm 21 | PP5 counter inactive
O=C(c1cc(=O)[nH]c2ccccc12)N(Cc1nnc(-c2ccccc2Cl)o1)C1CC1	none
CCc1ccc2nc(N3C(=O)C(O)=C(C(=O)c4ccco4)C3c3cccs3)sc2c1 (stereo not given)	PP1 inh 29 | PP1 inh confirm 24 | PP5 counter inactive
O=C(/C=C/c1ccccc1)NC(=S)NNC(=O)c1cnccn1	PP1 inh 22 | PP1 inh confirm 24 | PP5 counter inactive
COc1ccc(-c2c[n+]3c4n2CCCCC4=C(c2ccccc2)C3)cc1	PP1 inh 18 | PP1 inh confirm inactive | PP5 counter inactive
COCCn1c(C)cc(C2=NNC(=NC3CC3)SC2)c1C	none
Nc1ccc2c(c1)C(=O)c1ccccc1C2=O	none
CCOc1ccc(N(CC(=O)NC2CCCCC2)C(=O)CCC(=O)Nc2nc(C)cs2)cc1	none (no result: Myeloid diff MLP)
COCc1nnc(NC(=O)c2ccc(S(=O)(=O)N(C)C3CCCCC3)cc2)o1	PP1 inh 18 | PP1 inh confirm inactive | PP5 counter inactive
ClC(Cl)(Cl)c1nc(N/N=C/c2ccncc2)c2ccccc2n1	PP1 inh 22.0 | PP1 inh confirm 17.8 | PP5 counter inactive
Cc1nnc(NC(=O)c2ccc3ccccc3c2)o1	PP1 inh 19 | PP1 inh confirm inactive | PP5 counter inactive
CCC(=O)NC(c1ccco1)c1cc(Br)c2cccnc2c1O (stereo not given)	none (no result: PP5 primary, PP1 inh, HCV core dimer, CTSL1 counter)
Cc1ccc(NC(=O)Nc2nnc(-c3ccncc3)s2)cc1C	PP1 inh 25 | PP1 inh confirm 29 | PP5 counter inactive
COCCCn1c(-c2cccc(Cl)c2)nc2c1c(=O)[nH]c(=O)n2Cc1ccccc1	none
O=c1/c(=C\c2cc([N+](=O)[O-])cc([N+](=O)[O-])c2O)sc2nc3ccccc3n12	PP1 inh 17.6 | PP1 inh confirm 25.6 | PP5 counter inactive
